≈ marks a conversion by molar mass, not a printed value. Calls of active or inactive are those of the source. The rule behind the calls is not given here.
Key:
Rattus norvegicus [1] = assay: Antiinflammatory activity in Sprague-Dawley rat assessed as inhibition of carrageenan-induced paw edema at 50 to 70 mg/kg, sc administered 1 hr before carrageenan challenge measured after 1 hr relative to control; type: functional; settings: dose mg/kg 50-70; route subcutaneous
Method in brief: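 One hour later, baseline right hind paw volume was taken, then 0.05 mL of 1% carrageenan in sterile pyrogen-free 0.9% NaCl was injected into the plantar aponeurosis. Paw volume was read by water plethysmometer at 1, 2, 3 and 4 h. % inhibition = (1 − Rt/Rc) × 100 against carrageenan-only controls (n=5).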

Rattus norvegicus [2] = assay: Antiinflammatory activity in Sprague-Dawley rat assessed as inhibition of carrageenan-induced paw edema at 50 to 70 mg/kg, sc administered 1 hr before carrageenan challenge measured after 4 hrs relative to control; settings: dose mg/kg 50-70; route subcutaneous
Rattus norvegicus [3] = assay: Antiinflammatory activity in Sprague-Dawley rat assessed as inhibition of carrageenan-induced paw edema at 50 to 70 mg/kg, sc administered 1 hr before carrageenan challenge measured after 3 hrs relative to control; settings: dose mg/kg 50-70; route subcutaneous
Rattus norvegicus [4] = assay: Antiinflammatory activity in Sprague-Dawley rat assessed as inhibition of carrageenan-induced paw edema at 50 to 70 mg/kg, sc administered 1 hr before carrageenan challenge measured after 2 hrs relative to control; settings: dose mg/kg 50-70; route subcutaneous
Staphylococcus aureus [5] = assay: Antimicrobial activity against Staphylococcus aureus ATCC 29213 at 25 ug/disk by disk diffusion method; type: functional; settings: read-out: DIZ
Method in brief: (§1)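 Disc diffusion sensitivity test as per Bauer et al. Bacteria were subcultured on Mueller-Hinton agar overnight at 37 °C; Candida on SDA at 35 °C for 24-48 h, each passaged at least twice. DMSO served as solvent control; amoxicillin and fluconazole were references. Read-out was the inhibition zone.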

Candida albicans [6] = assay: Antimicrobial activity against Candida albicans ATCC 10231 at 25 ug/disk by disk diffusion method; type: functional, organism-based; method in brief: as §1
Escherichia coli [7] = assay: Antimicrobial activity against Escherichia coli ATCC 25922 at 25 ug/disk by disk diffusion method; type: functional; settings: read-out: DIZ; method in brief: as §1
Escherichia coli [8] = assay: Antimicrobial activity against Escherichia coli ATCC 25922 after 24 hrs by microdilution assay; type: functional; settings: ATCC 25922, 24 h
Method in brief: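 MIC by microdilution following NCCLS 1997 guidelines. Bacteria were subcultured on Mueller-Hinton agar overnight at 37 °C and passaged at least twice. Compounds were serially two-fold diluted in DMSO (1024 down to 16), mixed with nutrient agar, and inoculated. MIC was the lowest concentration with no macroscopic growth. DMSO, organism-only and medium-only controls were included, with amoxicillin as reference.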

Pseudomonas aeruginosa [9] = assay: Antimicrobial activity against Pseudomonas aeruginosa ATCC […] at 25 ug/disk by disk diffusion method; type: functional; settings: read-out: DIZ; method in brief: as §1
Mycolicibacterium phlei [10] = assay: Antimicrobial activity against Mycobacterium phlei ATCC 10142 at 25 ug/disk by disk diffusion method; type: functional, organism-based; method in brief: as §1
Staphylococcus aureus [11] = assay: Antimicrobial activity against Staphylococcus aureus ATCC 29213 after 24 hrs by microdilution assay; type: functional; settings: ATCC 29213, 24 h
Method in brief: (§2)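 MIC by microdilution following NCCLS 1997 guidelines. Compounds were serially two-fold diluted in DMSO from 1024 down to […], mixed with sterile nutrient agar, and inoculum was added to each well. MIC was read as the lowest concentration giving complete absence of macroscopic growth. Controls were DMSO, organism alone and medium alone. Bacteria were precultured on MHA at 37 °C overnight; Candida on SDA at 35 °C.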

Bacillus subtilis [12] = assay: Antimicrobial activity against Bacillus subtilis ATCC 6633 at 25 ug/disk by disk diffusion method; type: functional; settings: read-out: DIZ; method in brief: as §1
Pseudomonas aeruginosa [13] = assay: Antimicrobial activity against Pseudomonas aeruginosa ATCC […] after 24 hrs by microdilution assay; type: functional
Method in brief: (§3)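 MIC by micro-dilution per NCCLS 1997. Bacteria were subcultured overnight on Mueller-Hinton agar at 37 °C and passaged at least twice. Compounds were serially two-fold diluted in DMSO (1024 down to 16 stock levels) and mixed with sterile nutrient agar, then inoculum was added to the wells. MIC is the lowest concentration giving complete inhibition of macroscopic growth. Controls were DMSO, organism alone and medium alone.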

Bacillus subtilis [14] = assay: Antimicrobial activity against Bacillus subtilis ATCC 6633 after 24 hrs by microdilution assay; type: functional; settings: ATCC 6633, 24 h; method in brief: as §3
Staphylococcus aureus [15] = assay: Antimicrobial activity against Staphylococcus aureus ATCC 29213 at 4 ug/disk by disk diffusion method; type: functional, organism-based
Candida albicans [16] = assay: Antimicrobial activity against Candida albicans ATCC 10231 after 48 hrs by microdilution assay; type: functional; settings: ATCC 10231, 48 h; method in brief: as §2
Escherichia coli [17] = assay: Antimicrobial activity against Escherichia coli ATCC 25922 at 4 ug/disk by disk diffusion method; type: functional, organism-based
Bacillus subtilis [18] = assay: Antimicrobial activity against Bacillus subtilis ATCC 6633 at 4 ug/disk by disk diffusion method; type: functional, organism-based
Pseudomonas aeruginosa [19] = assay: Antimicrobial activity against Pseudomonas aeruginosa ATCC […] at 4 ug/disk by disk diffusion method; type: functional, organism-based
Mycolicibacterium phlei [20] = assay: Antimicrobial activity against Mycobacterium phlei ATCC 10142 at 4 ug/disk by disk diffusion method; type: functional, organism-based
Candida albicans [21] = assay: Antimicrobial activity against Candida albicans ATCC 10231 at 4 ug/disk by disk diffusion method; type: functional; settings: read-out: DIZ
Candida albicans [22] = assay: Antimicrobial activity against Candida albicans ATCC 10231 at 20 ug/disk by disk diffusion method; type: functional, organism-based; method in brief: as §1
Bacillus subtilis [23] = assay: Antimicrobial activity against Bacillus subtilis ATCC 6633 at 20 ug/disk by disk diffusion method; type: functional; settings: read-out: DIZ; method in brief: as §1
Mycolicibacterium phlei [24] = assay: Antimicrobial activity against Mycobacterium phlei ATCC 10142 at 20 ug/disk by disk diffusion method; type: functional, organism-based; method in brief: as §1
Staphylococcus aureus [25] = assay: Antimicrobial activity against Staphylococcus aureus ATCC 29213 at 20 ug/disk by disk diffusion method; type: functional, organism-based; method in brief: as §1
Escherichia coli [26] = assay: Antimicrobial activity against Escherichia coli ATCC 25922 at 20 ug/disk by disk diffusion method; type: functional, organism-based; method in brief: as §1
Pseudomonas aeruginosa [27] = assay: Antimicrobial activity against Pseudomonas aeruginosa ATCC […] at 20 ug/disk by disk diffusion method; type: functional, organism-based; method in brief: as §1

Structure (SMILES) | inhibition (INH) (Rattus norvegicus [1]) [%] | inhibition (INH) (Rattus norvegicus [2]) [%] | inhibition (INH) (Rattus norvegicus [3]) [%] | inhibition (INH) (Rattus norvegicus [4]) [%] | further results
Cc1c(-n2c(-c3ccccc3)c(-c3ccccc3)c3c(N)nc(=S)[nH]c32)n(C)n(-c2ccccc2)c1=O | 0 | 64.28 | 73.34 | 0 | –
Cc1c(-n2c(-c3ccccc3)c(-c3ccccc3)c3c(=N)n(-c4ccccc4)c(=S)[nH]c32)n(C)n(-c2ccccc2)c1=O | 1.98 | – | – | – | –
CC1(C)S[C@@H]2[C@H](NC(=O)[C@H](N)c3ccc(O)cc3)C(=O)N2[C@H]1C(=O)O [AMOXICILLIN] | – | – | – | – | zone of inhibition at 25 µg/disc (Staphylococcus aureus [5]): 13 mm; diameter of the inhibition zone (DIZ) (Candida albicans [6]): inactive; zone of inhibition at 25 µg/disc (Escherichia coli [7]): 13 mm; MIC (Escherichia coli [8]): 256 µg/mL (≈ 701 µM); zone of inhibition at 25 µg/disc (Pseudomonas aeruginosa [9]): 12 mm; diameter of the inhibition zone (DIZ) (Mycolicibacterium phlei [10]): inactive; MIC (Staphylococcus aureus [11]): 16 µg/mL (≈ 43.8 µM); zone of inhibition at 25 µg/disc (Bacillus subtilis [12]): 12 mm; MIC (Pseudomonas aeruginosa [13]): 64 µg/mL (≈ 175 µM); MIC (Bacillus subtilis [14]): 64 µg/mL (≈ 175 µM)
O=c1/c(=C/c2ccccc2)sc2nc3c(c(-c4ccccc4)c(-c4ccccc4)n3Cc3ccccc3)c(=S)n12 | 3.498 | – | – | – | –
S=c1[nH]c(=S)c2c(-c3ccccc3)c(-c3ccccc3)n(Cc3ccccc3)c2[nH]1 | 2.608 | 27.61 | 13.23 | 5.38 | MIC (Bacillus subtilis [14]): 512 µg/mL (≈ 1200 µM)
N#Cc1c(-c2ccccc2)cn(-c2ccc(Cl)c(Cl)c2)c1N | 2.17 | 19.04 | 13.88 | 12.3 | –
N#Cc1c(-c2ccccc2)c(-c2ccccc2)n(Cc2ccccc2)c1N | 3.04 | 23.8 | 12.59 | 4.23 | –
Nc1nc(=S)[nH]c2c1c(-c1ccccc1)cn2-c1ccc(Cl)c(Cl)c1 | 6.08 | 76.82 | 95.95 | 95.38 | –
Cc1c(-n2c(-c3ccccc3)c(-c3ccccc3)c3c(=S)n4c(=O)/c(=C/c5ccccc5)sc4nc32)n(C)n(-c2ccccc2)c1=O | 1.74 | – | – | – | –
OC(Cn1cncn1)(Cn1cncn1)c1ccc(F)cc1F [FLUCONAZOLE] | – | – | – | – | diameter of the inhibition zone (DIZ) (Staphylococcus aureus [15]): inactive; MIC (Candida albicans [16]): 512 µg/mL (≈ 1670 µM); diameter of the inhibition zone (DIZ) (Escherichia coli [17]): inactive; diameter of the inhibition zone (DIZ) (Bacillus subtilis [18]): inactive; diameter of the inhibition zone (DIZ) (Pseudomonas aeruginosa [19]): inactive; diameter of the inhibition zone (DIZ) (Mycolicibacterium phlei [20]): inactive; zone of inhibition at 4 µg/disc (Candida albicans [21]): 20 mm
O=c1/c(=C/c2ccccc2)sc2nc3c(c(-c4ccccc4)cn3-c3ccc(Cl)c(Cl)c3)c(=S)n12 | 0 | – | – | – | –
NNc1nc(N)c2c(-c3ccccc3)c(-c3ccccc3)n(Cc3ccccc3)c2n1 | 10.43 | 79.04 | 73.9 | 61.15 | –
N=c1c2c(-c3ccccc3)cn(-c3ccc(Cl)c(Cl)c3)c2[nH]c(=S)n1-c1ccccc1 | 42 | 68.57 | 76.83 | 48.07 | –
NNc1nc(N)c2c(-c3ccccc3)cn(-c3ccc(Cl)c(Cl)c3)c2n1 | 14.78 | 67.43 | 95.58 | 30 | –
CC(C)Cc1ccc(C(C)C(=O)O)cc1 (stereo not drawn) [IBUPROFEN] | 6.08 | 69.52 | 60.66 | 45 | –
Cc1c(-n2c(-c3ccccc3)c(-c3ccccc3)c3c(=S)[nH]c(=S)[nH]c32)n(C)n(-c2ccccc2)c1=O | 0 | 28.8 | 14.1 | 3.94 | –
S=c1[nH]c(=S)c2c(-c3ccccc3)cn(-c3ccc(Cl)c(Cl)c3)c2[nH]1 | 1.73 | 26 | 12.53 | 4.48 | –
Nc1nc(=S)[nH]c2c1c(-c1ccccc1)c(-c1ccccc1)n2Cc1ccccc1 | 1.73 | 24.76 | 13.97 | 3.84 | MIC (Staphylococcus aureus [11]): 256 µg/mL (≈ 627 µM); MIC (Bacillus subtilis [14]): 512 µg/mL (≈ 1250 µM)
Cc1c(-n2c(N)c(C#N)c(-c3ccccc3)c2-c2ccccc2)n(C)n(-c2ccccc2)c1=O | 9.5 | 64.68 | 62.62 | 36.53 | diameter of the inhibition zone (DIZ) (Candida albicans [22]): inactive; zone of inhibition at 20 µg/disc (Bacillus subtilis [23]): 10 mm; diameter of the inhibition zone (DIZ) (Mycolicibacterium phlei [24]): inactive; diameter of the inhibition zone (DIZ) (Staphylococcus aureus [25]): inactive; diameter of the inhibition zone (DIZ) (Escherichia coli [26]): inactive; diameter of the inhibition zone (DIZ) (Pseudomonas aeruginosa [27]): inactive; MIC (Bacillus subtilis [14]): 512 µg/mL (≈ 1150 µM)
